Results on 5 molecules are retold here after ChEMBL document CHEMBL3352256 (J Med Chem, 2014).

As a reminder, the Ki is the dissociation constant of the complex between target and ligand, obtained from inhibition or displacement. Read a high Ki as a looser hold on the target. A word on the inhibition: it is the share of the control response that was lost under treatment. Low readings indicate a weak effect, high ones a strong effect.

The nature of test [1]: Inhibition of HTLV-1 protease. The arrangement: species or system Human T-cell leukemia virus type I.
For test [2], the system named is Human T-cell leukemia virus type I. Nature of the test: Inhibition of HTLV-1 protease at 80 uM using (RE(Edans)TKVLVVQPK(Dabsyl)R) substrate by fluorescence-based assay. In outline: (§1)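 HTLV-1 PR (aspartic protease, homodimer) activity was measured in a fluorescence-based assay. Inhibitors were tested at 80, 40 and 8 μM, and the read-out was percent inhibition. A percentage efficiency index (PEI) was then calculated from the percent inhibition value and the molecular weight.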

Test [3] has the same test system. The experiment in a line: Inhibition of HTLV-1 protease at 40 uM using (RE(Edans)TKVLVVQPK(Dabsyl)R) substrate by fluorescence-based assay. In outline:
as §1

Test [4] has the same test system. Nature of the test: Inhibition of HTLV-1 protease at 8 uM using (RE(Edans)TKVLVVQPK(Dabsyl)R) substrate by fluorescence-based assay. A digest of the protocol: as §1

Turning to `CC(C)CN(C[C@@H](O)[C@H](Cc1ccccc1)NC(=O)O[C@H]1CCOC1)S(=O)(=O)c1ccc(N)cc1`, in test [1], the Ki is over 20 µM.

In test [1], `CC(C)(C)NC(=O)[C@@H]1C[C@@H]2CCCC[C@@H]2CN1C[C@@H](O)[C@H](Cc1ccccc1)NC(=O)[C@H](CC(N)=O)NC(=O)c1ccc2ccccc2n1` registered a Ki of over 20 µM.

Consider `CC(C)(C)NC(=O)[C@@H]1CNCCN1C[C@@H](O)C[C@@H](Cc1ccccc1)C(=O)N[C@H]1c2ccccc2C[C@H]1O`, for which the values for the inhibition in test [2], in test [3] and in test [4] were 60.8%, 45.1% and 16.8%, respectively.

Consider `CC(C)(C)NC(=O)[C@@H]1CN(Cc2cccnc2)CCN1C[C@@H](O)C[C@@H](Cc1ccccc1)C(=O)N[C@H]1c2ccccc2C[C@H]1O`, for which, in test [1], the affinity, expressed as Ki, was 3.5 µM. In addition, the figures for the inhibition in test [2], in test [3] and in test [4] were 95.4%, 91.2% and 71.8%, respectively.

On to `Cc1c(O)cccc1C(=O)N[C@@H](CSc1ccccc1)[C@H](O)CN1C[C@H]2CCCC[C@H]2C[C@H]1C(=O)NC(C)(C)C`, for which the inhibitory constant (Ki) in test [1] was over 20 µM.
